Calls of active or inactive are those of the source. No cut-off for these calls is given here.
Key:
[1] = target: Activin receptor type-2A (Homo sapiens, UniProt P27037); test: Inhibition of ACVR2A (unknown origin) by LanthaScreen TR-FRET assay
Summary of the method: (§1)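 Outsourced SelectScreen profiling using a LanthaScreen TR-FRET binding format, in which a tight-binding tracer is displaced from the kinase.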

[2] = target: Activin receptor type-2B (Homo sapiens, UniProt Q13705); test: Inhibition of ACVR2B (unknown origin) by LanthaScreen TR-FRET assay; summary of the method: as §1
Chain of Activin receptor type-2B (Q13705 whole entry, the tested form may be a part): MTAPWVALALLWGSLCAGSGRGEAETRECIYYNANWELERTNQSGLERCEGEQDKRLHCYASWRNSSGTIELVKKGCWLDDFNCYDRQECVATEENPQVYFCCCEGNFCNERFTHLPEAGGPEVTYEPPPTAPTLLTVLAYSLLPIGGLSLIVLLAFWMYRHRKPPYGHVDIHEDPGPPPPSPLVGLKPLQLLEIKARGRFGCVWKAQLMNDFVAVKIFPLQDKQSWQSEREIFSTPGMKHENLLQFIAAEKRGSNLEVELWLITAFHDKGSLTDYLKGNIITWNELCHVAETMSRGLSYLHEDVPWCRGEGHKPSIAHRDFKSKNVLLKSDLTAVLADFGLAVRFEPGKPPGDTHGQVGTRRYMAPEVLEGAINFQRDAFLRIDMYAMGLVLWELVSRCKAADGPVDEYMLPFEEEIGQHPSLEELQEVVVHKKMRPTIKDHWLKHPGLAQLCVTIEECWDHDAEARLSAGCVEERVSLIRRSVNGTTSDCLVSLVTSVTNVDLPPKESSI

[3] = target: T1, Bone morphogenetic protein receptor type-2 (Homo sapiens, UniProt Q13873); test: Inhibition of recombinant C-terminal 6His-tagged human BMPR2 (188 to 517 residues) expressed in Escherichia coli Rosetta by LanthaScreen TR-FRET assay; summary of the method: as §1
T1 sequence (Q13873 whole entry): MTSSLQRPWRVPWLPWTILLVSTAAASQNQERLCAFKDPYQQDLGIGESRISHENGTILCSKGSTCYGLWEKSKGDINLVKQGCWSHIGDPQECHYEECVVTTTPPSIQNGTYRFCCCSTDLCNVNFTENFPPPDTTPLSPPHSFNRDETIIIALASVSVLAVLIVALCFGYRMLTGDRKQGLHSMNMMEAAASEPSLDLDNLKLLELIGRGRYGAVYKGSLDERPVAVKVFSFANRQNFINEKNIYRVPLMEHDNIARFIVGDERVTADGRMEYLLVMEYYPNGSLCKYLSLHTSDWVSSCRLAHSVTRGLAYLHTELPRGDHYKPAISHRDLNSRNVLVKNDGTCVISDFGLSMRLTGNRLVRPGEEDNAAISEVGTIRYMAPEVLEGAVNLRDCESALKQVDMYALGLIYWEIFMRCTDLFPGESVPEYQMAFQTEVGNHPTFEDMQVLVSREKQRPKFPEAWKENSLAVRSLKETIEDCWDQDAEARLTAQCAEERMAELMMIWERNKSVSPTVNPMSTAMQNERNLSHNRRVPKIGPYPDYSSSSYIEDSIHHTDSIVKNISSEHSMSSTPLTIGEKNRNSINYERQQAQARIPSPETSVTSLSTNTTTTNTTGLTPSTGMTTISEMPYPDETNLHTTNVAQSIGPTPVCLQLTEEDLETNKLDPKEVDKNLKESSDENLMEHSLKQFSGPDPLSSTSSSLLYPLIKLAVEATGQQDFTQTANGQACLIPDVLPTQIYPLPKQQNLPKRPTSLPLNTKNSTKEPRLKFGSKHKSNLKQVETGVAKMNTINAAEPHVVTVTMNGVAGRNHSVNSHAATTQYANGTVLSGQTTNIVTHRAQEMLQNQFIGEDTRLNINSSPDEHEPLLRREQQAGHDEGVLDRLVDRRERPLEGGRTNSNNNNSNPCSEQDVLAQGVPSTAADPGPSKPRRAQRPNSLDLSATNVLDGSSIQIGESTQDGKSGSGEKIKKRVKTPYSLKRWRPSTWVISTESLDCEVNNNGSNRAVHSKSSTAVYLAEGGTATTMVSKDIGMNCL

[4] = target: Bone morphogenetic protein receptor type-1B (Homo sapiens, UniProt O00238); test: Inhibition of BMPR1B (unknown origin) by LanthaScreen TR-FRET assay; summary of the method: as §1
Chain of Bone morphogenetic protein receptor type-1B (O00238 whole entry): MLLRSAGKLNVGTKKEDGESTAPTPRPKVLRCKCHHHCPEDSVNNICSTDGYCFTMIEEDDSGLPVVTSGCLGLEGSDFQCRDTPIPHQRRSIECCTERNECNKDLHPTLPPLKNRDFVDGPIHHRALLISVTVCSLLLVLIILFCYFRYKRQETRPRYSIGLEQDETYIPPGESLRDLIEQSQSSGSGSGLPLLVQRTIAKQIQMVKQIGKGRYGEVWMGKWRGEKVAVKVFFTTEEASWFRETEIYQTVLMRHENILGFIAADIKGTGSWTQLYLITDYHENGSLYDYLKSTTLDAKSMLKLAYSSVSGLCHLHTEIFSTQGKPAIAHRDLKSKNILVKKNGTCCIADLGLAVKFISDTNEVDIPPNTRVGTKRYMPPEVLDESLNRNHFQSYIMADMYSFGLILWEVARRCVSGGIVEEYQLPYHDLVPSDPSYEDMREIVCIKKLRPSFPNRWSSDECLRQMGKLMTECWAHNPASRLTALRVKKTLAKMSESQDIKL

[5] = target: T2, Activin receptor type-1 (Homo sapiens, UniProt Q04771); test: Inhibition of ACVR1 (unknown origin) by LanthaScreen TR-FRET assay; summary of the method: as §1
T2 sequence (Q04771 whole entry): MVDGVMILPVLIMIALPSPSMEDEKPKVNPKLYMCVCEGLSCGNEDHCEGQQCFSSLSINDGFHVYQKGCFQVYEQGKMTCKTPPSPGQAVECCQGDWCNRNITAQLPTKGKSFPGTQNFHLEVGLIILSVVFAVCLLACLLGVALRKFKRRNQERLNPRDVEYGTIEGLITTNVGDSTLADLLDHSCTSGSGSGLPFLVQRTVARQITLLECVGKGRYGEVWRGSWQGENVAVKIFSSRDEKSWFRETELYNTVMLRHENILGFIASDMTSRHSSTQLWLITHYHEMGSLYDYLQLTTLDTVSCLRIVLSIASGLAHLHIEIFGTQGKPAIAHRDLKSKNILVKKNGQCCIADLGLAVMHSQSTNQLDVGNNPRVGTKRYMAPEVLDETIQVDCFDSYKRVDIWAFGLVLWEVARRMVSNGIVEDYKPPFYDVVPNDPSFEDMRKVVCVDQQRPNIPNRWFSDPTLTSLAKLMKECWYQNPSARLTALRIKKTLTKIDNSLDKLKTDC

[6] = Metabolic stability in human liver microsomes assessed as half life at 2 uM and mesured upto 60 mins in presence of NADPH by UHPLC-MS analysis; assay type: ADME, Microsome; conditions: microsomes, 1 h, 2 µM
[7] = target: T3, Activin receptor type-1B (Homo sapiens) (UniProt P36896); test: Inhibition of ACVR1B (unknown origin) by Z'-LYTE assay
T3 sequence (whole entry): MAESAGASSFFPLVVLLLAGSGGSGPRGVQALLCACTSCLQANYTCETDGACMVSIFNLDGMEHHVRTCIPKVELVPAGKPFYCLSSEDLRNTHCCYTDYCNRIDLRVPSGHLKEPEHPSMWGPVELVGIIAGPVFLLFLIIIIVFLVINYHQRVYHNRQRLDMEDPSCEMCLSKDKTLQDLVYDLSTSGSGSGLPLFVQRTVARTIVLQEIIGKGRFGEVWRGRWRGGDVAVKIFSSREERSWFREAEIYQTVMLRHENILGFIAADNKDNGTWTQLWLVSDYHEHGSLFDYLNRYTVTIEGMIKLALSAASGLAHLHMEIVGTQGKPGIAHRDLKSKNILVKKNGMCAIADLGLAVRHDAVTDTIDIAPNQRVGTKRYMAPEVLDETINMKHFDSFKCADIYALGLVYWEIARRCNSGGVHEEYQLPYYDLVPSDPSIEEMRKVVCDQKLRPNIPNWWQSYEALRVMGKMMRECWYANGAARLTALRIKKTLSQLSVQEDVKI
Summary of the method: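 Outsourced SelectScreen profiling by Z'-LYTE, a fluorescence coupled-enzyme kinase activity assay based on protease sensitivity of nonphosphorylated versus phosphorylated peptide.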

[8] = target: TGF-beta receptor type-2 (Homo sapiens, UniProt P37173); test: Inhibition of TGFBR2 (unknown origin) by LanthaScreen TR-FRET assay; summary of the method: as §1
Chain of TGF-beta receptor type-2 (P37173 whole entry, the tested form may be a part): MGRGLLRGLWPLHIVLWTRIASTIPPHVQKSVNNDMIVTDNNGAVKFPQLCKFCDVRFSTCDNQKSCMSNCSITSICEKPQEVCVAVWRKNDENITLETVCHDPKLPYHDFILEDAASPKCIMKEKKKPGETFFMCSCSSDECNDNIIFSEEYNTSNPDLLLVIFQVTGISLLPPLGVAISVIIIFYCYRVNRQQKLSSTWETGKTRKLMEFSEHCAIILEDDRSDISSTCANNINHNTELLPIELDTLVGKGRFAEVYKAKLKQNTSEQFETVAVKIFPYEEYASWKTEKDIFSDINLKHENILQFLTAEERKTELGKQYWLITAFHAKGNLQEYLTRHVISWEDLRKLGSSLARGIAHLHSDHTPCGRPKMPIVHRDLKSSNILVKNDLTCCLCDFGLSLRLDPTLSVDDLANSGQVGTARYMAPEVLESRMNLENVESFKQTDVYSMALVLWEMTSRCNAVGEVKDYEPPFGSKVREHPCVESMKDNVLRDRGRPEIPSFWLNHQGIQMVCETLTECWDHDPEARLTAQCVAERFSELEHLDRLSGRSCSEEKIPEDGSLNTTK

[9] = target: T1, Bone morphogenetic protein receptor type-2; test: Inhibition of recombinant C-terminal 6His-tagged human BMPR2 (188 to 517 residues) expressed in Escherichia coli Rosetta assessed as apparent inhibition constant using ATP as substrate incubated for 30 mins by Morrison plot analysis; conditions: read-out: Ki(app)
Summary of the method: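 Purified His-tagged BMPR2 kinase domain with no peptide substrate (intrinsic ATPase). 10 μM ATP, 0.02% Tween-20, kinase buffer, 50 μL, enzyme level optimized for initial-velocity conditions. 30 min at 30 °C. Leftover ATP read by Kinase-Glo luminescence, with no-kinase controls. Kiapp from a modified Morrison equation fitted to normalized fractional activity, assuming no specific inhibition mode.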

[10] = Metabolic stability in mouse liver microsomes assessed as half life at 2 uM and mesured upto 60 mins in presence of NADPH by UHPLC-MS analysis; assay type: ADME, Microsome; conditions: microsomes, 1 h, 2 µM

Chain of Activin receptor type-2A (P27037 whole entry): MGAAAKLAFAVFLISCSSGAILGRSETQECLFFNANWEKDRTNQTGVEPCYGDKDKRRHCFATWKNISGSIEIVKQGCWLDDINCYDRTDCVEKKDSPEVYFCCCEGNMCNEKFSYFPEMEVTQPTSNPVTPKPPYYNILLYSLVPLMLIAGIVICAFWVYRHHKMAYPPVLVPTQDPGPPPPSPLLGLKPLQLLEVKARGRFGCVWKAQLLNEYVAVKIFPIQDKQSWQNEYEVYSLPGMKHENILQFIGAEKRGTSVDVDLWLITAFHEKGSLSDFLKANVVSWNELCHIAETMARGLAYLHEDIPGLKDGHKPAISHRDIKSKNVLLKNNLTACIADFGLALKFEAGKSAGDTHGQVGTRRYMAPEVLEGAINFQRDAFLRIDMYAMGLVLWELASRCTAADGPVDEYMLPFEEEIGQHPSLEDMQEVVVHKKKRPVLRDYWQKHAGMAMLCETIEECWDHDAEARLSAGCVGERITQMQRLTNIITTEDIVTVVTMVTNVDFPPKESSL

inhibition [1] | inhibition [2] | IC50 [3] | IC50 [4] | IC50 [5] | t1/2 [6] | inhibition [7] | inhibition [8] | Ki [9] | t1/2 [10] | inhibition [4] | SMILES
inactive | inactive | 1.2 nM | > 1000 nM | 124 nM | 80 min | inactive | inactive | 8 nM | 45 min | – | NC(=O)c1cccc(CNC(=O)c2ccc3nc(-c4ccc5cnccc5c4)n(C4CCCC4)c3c2)c1
inactive | inactive | 1.8 nM | > 1000 nM | 251 nM | – | inactive | inactive | 6.2 nM | – | – | CNC(=O)[C@@H]1CC[C@@H](n2c(-c3ccc4cnccc4c3)nc3ccc(C(=O)NCc4cccc(C(N)=O)c4)cc32)C1
inactive | inactive | 2.8 nM | – | – | 305 min | inactive | inactive | 7 nM | 40 min | inactive | COc1cnc(Nc2cccc(S(N)(=O)=O)c2)nc1N1CCN(c2ccccc2)C(=O)C1
inactive | inactive | 1.6 nM | – | > 1000 nM | 22 min | inactive | inactive | 20.6 nM | 7 min | inactive | CNC(=O)CCc1ccc(C(=O)NCc2cccc(N3CCN(c4nc(Nc5cccc(S(N)(=O)=O)c5)ncc4OC)CC3)c2)cc1

— ChEMBL document CHEMBL5316332 (J Med Chem, 2023)
